Test [1] deals with SW480. Briefly: Antiproliferative activity against human SW480 cells after 72 hrs. It is filed as functional, cell-based. As to conditions: SW480, 72 h. A digest of the protocol: (§1)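 Asynchronously growing cells seeded at 5 × 10^3 cells/well and held 24 h in medium, then exposed to drug for 72 h; MTT reagent (5 mg/mL stock) added. Growth taken as absorbance of treated wells as percent of untreated controls. IC50 is the dose giving 50% growth inhibition versus untreated cells. Five separate experiments, each in triplicate; mean ± SD.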

The subject of test [2] is SW48. Nature of the test: Antiproliferative activity against human SW48 cells after 72 hrs. It counts as functional, cell-based. Conditions: SW48, 72 h. The method in brief: as §1
In test [3] the test system is MCF7. Briefly: Antiproliferative activity against human MCF7 cells after 72 hrs. It is filed as functional, cell-based. Conditions: MCF7, 72 h. The method in brief: as §1
The test system of test [4] is HCT-116. Briefly: Antiproliferative activity against human HCT116 cells after 72 hrs. It is filed as functional, cell-based. Conditions: HCT-116, 72 h. A digest of the protocol: as §1
In test [5] the test system is SW48. Nature of the test: Cell cycle arrest in SW48 cells by accumulation at G1 phase at 100 uM after 72 hrs. It counts as functional, Homo sapiens. A digest of the protocol:
(§2)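 Colorectal cells given 100 µM compound for 72 h. Afterwards 10^6 cells/mL were resuspended in propidium iodide solution and held overnight at 4 °C, then run on flow cytometry. Doublets and aggregates were gated out on FL2-area/FL2-width before calculating the percentage of cells in G1, S and G2/M phases.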

Test [6] relates to SW480. Nature of the test: Cell cycle arrest in SW480 cells by accumulation at G2/M phase at 100 uM after 72 hrs. It counts as functional, Homo sapiens. The method in brief:
as §2

The subject of test [7] is SW48. Nature of the test: Cell cycle arrest in SW48 cells by accumulation at G2/M phase at 100 uM after 72 hrs. It counts as functional, Homo sapiens. A digest of the protocol: as §2
Test [8] relates to HCT-116. Nature of the test: Cell cycle arrest in HCT116 cells by accumulation at G1 phase at 100 uM after 72 hrs. It counts as functional, Homo sapiens. A digest of the protocol:
as §2

Test [9] is described as follows: Antiproliferative activity against human Mes-sa cells after 72 hrs. It counts as functional, cell-based. The method in brief:
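Cells seeded at 5 × 10^3 cells/well and allowed 24 h in medium before compound addition. Exposure lasted 72 h, followed by MTT read-out. Growth was expressed as absorbance relative to untreated controls, and IC50 was taken as the dose giving 50% growth inhibition. Five separate experiments were run, each in triplicate, reported as mean ± SD.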

Test [10] relates to SW480. Nature of the test: Cell cycle arrest in SW480 cells by accumulation at S phase at 100 uM after 72 hrs. It counts as functional, Homo sapiens. The method in brief:
as §2

For test [11], the system named is HCT-116. Briefly: Cell cycle arrest in HCT116 cells by accumulation at S phase at 100 uM after 72 hrs. It counts as functional, Homo sapiens. A digest of the protocol:
as §2

Test [12] has as its system HCT-116. Briefly: Cell cycle arrest in HCT116 cells by accumulation at G2/M phase at 100 uM after 72 hrs. It counts as functional, Homo sapiens. The method in brief:
as §2

In test [13] the test system is SW48. Briefly: Cell cycle arrest in SW48 cells by accumulation at S phase at 100 uM after 72 hrs. It is filed as functional, Homo sapiens. A digest of the protocol:
as §2

The subject of test [14] is SW480. Nature of the test: Cell cycle arrest in SW480 cells by accumulation at G1 phase at 100 uM after 72 hrs. It counts as functional, Homo sapiens. A digest of the protocol:
as §2

The structures appear in SMILES notation.

For orientation: IC50 means the concentration that gives 50% inhibition. Regarding `O=c1[nH]cc(F)c(=O)[nH]1` [FLUOROURACIL], the IC50 in test [1] is 3.5 µM; in test [2], 5.3 µM; in [3], 0.3 µM; in test [4], 2.8 µM.
Consider `COc1cc(CO)cc2c1[nH]c1ncccc12`, for which the Activity in test [5] was found to be 57.4%; in test [6] it was 14.7%; in [7] it was 32.4%; in [8] it was 53.3%; in test [10], 33%; in test [11] it was 17.4%. Moreover, the Activity in test [12] is 29.3%; in test [13], 9.7%; in test [14], 52.3%. Further, the IC50 was determined as 63.1 µM in test [1]; 21.1 µM in test [2]; 65 µM in test [9]; 58 µM in [3]; 36.6 µM in [4].
Turning to `COC(=O)c1cc(OC)c2[nH]c3ccccc3c2c1` [MUKONINE], the Activity in test [5] was 76.7%; in test [6], 10.3%; in test [7], 9%; in [8], 70.8%; in [10], 33.8%; in test [11] it was 17.4%. For the same compound, the figures for the Activity in test [12], in test [13] and in test [14] were 11.7%, 14.1% and 55.8%, respectively. The IC50 in test [1] stood at 72 µM; in test [2] it was 62 µM; in [9], 80 µM; in [3], 30 µM; in test [4], 43 µM.
Turning to `COC(=O)c1cc(O)c2[nH]c3ccccc3c2c1` [CLAUSINE E], the Activity was 65.6% in test [5]; 25.7% in test [6]; 21.9% in [7]; 60% in test [8]; 17.5% in [10]; 12.1% in test [11]. The Activity turned out to be 28% in test [12], 12.5% in test [13] and 59.9% in test [14]. Moreover, the IC50 in test [1] is 4.8 µM; in test [2], 21 µM; in [9], 35 µM; in test [3], 0.6 µM; in test [4], 1.9 µM.
Regarding `COC(=O)c1cc(O)c2[nH]c3ncccc3c2c1`, the Activity in test [5] is 62.4%; in test [6], 14.7%; in test [7] it was 18.7%; in test [8], 56.6%; in test [10], 26.5%; in test [11], 29.1%. Besides, the Activity in test [12] is 14.3%; in test [13] it was 18.9%; in test [14] it was 58.7%. Also, the IC50 in test [1] was 8.8 µM; in test [2], 9 µM; in test [9], 16 µM; in test [3] it was 11 µM; in test [4], 7.1 µM.
Consider `COC(=O)c1cc(OC)c2[nH]c3ncccc3c2c1`, for which the Activity in test [5] came to 59%; in test [6], 11.9%; in [7] it was 18.1%; in test [8] it was 52.6%; in test [10] it was 27.3%; in test [11] it was 31%. The Activity is reported as 16.4% in test [12], 23% in [13] and 60.7% in test [14]. Besides, the 50% inhibitory concentration (IC50) in test [1] was 4.7 µM; in [2] it was 5.6 µM; in test [9], 144 µM; in [3], 4.4 µM; in [4], 8.6 µM.

These data come from ChEMBL document CHEMBL1149612, “Synthesis and antiproliferative activity of clausine E, mukonine, and koenoline bioisosteres” (Bioorg Med Chem, 2007).
